{"source": "ChEMBL document CHEMBL4229397", "about": "“N-(7-Cyano-6-(4-fluoro-3-(2-(3-(trifluoromethyl)phenyl)acetamido)phenoxy)benzo[d]thiazol-2-yl)cyclopropanecarboxamide (TAK632) Promotes Inhibition of BRAF through the Induction of Inhibited Dimers” (J Med Chem, 2018)", "key": {"[1]": {"target": "Serine/threonine-protein kinase B-raf (Homo sapiens, UniProt P15056, V600E)", "sequence (P15056 2-766 V600E limits assumed)": "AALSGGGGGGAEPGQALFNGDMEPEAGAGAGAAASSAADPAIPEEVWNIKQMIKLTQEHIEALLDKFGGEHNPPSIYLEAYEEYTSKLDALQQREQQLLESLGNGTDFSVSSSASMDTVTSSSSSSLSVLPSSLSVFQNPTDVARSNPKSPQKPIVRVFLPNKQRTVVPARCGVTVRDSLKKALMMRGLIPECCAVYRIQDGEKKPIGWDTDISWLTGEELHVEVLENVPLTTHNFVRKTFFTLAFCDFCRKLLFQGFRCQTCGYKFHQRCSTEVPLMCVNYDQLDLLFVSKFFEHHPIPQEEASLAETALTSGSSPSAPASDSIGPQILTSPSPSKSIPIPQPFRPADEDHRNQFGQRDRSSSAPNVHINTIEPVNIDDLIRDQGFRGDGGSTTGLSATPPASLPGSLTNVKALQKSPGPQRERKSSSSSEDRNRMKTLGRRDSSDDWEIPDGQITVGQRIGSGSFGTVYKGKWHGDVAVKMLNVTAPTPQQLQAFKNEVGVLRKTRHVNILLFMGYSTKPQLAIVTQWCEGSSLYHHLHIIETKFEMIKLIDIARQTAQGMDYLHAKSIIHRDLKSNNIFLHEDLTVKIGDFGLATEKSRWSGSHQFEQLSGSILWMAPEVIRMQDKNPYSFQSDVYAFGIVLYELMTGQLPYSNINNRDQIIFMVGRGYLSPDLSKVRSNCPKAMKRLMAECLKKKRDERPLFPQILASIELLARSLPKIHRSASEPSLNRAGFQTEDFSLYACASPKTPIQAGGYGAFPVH", "assay": "Inhibition of N-terminal 6x-His-tagged BRAF V600E mutant (unknown origin) expressed in baculovirus infected Sf9 insect cells co-expressing mouse p50cdc37 using C-terminal His-tagged/N-terminal GST-tagged full length human MEK1 as substrate after 1 hr by ELISA", "how_it_was_run": "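ELISA: GST-MEK1 bound to glutathione-coated plate 1 h, room temperature. Insect-cell His-BRAF V600E (1:1000 dilution) preincubated with inhibitor 1 h, room temperature, then reacted with 100 μM ATP in 50 mM HEPES pH 7.0, 200 mM NaCl, 20 mM MgCl2, 30 min, 37 °C. Anti-pMEK S217/S221, HRP secondary, chemiluminescence. Duplicate or triplicate, min–max normalized, log(inhibitor)-response IC50.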"}, "[2]": {"target": "T1, Serine/threonine-protein kinase B-raf (Homo sapiens, UniProt P15056)", "T1 sequence (P15056 whole entry, the tested form may be a part)": "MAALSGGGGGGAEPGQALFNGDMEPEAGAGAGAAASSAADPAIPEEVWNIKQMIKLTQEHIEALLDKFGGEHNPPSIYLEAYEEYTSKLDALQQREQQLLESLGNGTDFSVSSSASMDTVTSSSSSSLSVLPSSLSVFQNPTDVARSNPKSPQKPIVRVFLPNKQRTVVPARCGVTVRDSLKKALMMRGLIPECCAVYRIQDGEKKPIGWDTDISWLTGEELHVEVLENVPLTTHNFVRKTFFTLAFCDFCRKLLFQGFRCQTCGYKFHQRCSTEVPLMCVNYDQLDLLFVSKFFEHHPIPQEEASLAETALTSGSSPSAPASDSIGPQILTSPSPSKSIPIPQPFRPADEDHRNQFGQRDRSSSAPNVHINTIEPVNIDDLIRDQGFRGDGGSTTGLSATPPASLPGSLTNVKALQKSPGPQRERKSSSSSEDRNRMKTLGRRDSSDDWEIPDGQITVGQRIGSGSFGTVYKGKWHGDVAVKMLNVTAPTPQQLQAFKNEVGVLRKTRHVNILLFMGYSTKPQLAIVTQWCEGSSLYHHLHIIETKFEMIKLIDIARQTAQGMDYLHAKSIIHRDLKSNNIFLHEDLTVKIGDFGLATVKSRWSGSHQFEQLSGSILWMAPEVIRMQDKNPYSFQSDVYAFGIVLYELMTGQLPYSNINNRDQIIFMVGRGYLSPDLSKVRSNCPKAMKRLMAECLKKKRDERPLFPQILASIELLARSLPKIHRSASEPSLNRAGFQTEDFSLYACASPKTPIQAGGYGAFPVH", "assay": "Inhibition of N-terminal 6x-His-tagged BRAF kinase domain (unknown origin) expressed in baculovirus infected Sf9 insect cells co-expressing mouse p50cdc37 using C-terminal His-tagged/N-terminal GST-tagged full length human MEK1 as substrate after 1 hr by ELISA", "how_it_was_run": "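His-tagged BRAF kinase domain (residues 442–724, WT or V600E) was preincubated with inhibitor 1 h at room temperature in 50 mM HEPES pH 7.0, 50 mM NaCl. It was then added to GST-MEK1 bound on glutathione plates, with 100 μM ATP final in 50 mM HEPES pH 7.0, 200 mM NaCl, 20 mM MgCl2, for 30 min at 37 °C. Phospho-MEK (S217/S221) was read by chemiluminescent ELISA. Curves run in duplicate/triplicate, min–max normalized, IC50 from log(inhibitor)–response fit.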"}, "[3]": {"target": "T1, Serine/threonine-protein kinase B-raf", "assay": "Induction of N-terminal 6x-His-tagged BRAF (unknown origin) dimer formation expressed in baculovirus infected Sf9 insect cells co-expressing mouse p50cdc37 at 15 uM by sedimentation velocity method"}, "[4]": {"tested_on": "Serine/threonine-protein kinase B-raf (Homo sapiens), P15056 [V600E]", "sequence (P15056 whole entry V600E)": "as the sequence (P15056 whole entry, the tested form may be a part) above, with V600E counted along it", "assay": "Induction of N-terminal 6x-His-tagged BRAF V600E mutant (unknown origin) dimer formation expressed in baculovirus infected Sf9 insect cells co-expressing mouse p50cdc37 at 10 uM by sedimentation velocity method"}, "[5]": {"tested_on": "Serine/threonine-protein kinase B-raf (Homo sapiens), P15056 [V600E]", "assay": "Induction of N-terminal 6x-His-tagged BRAF V600E mutant (unknown origin) dimer formation expressed in baculovirus infected Sf9 insect cells co-expressing mouse p50cdc37 at 20 uM by sedimentation velocity method"}, "[6]": {"target": "T1, Serine/threonine-protein kinase B-raf", "assay": "Induction of N-terminal 6x-His-tagged BRAF (unknown origin) dimer formation expressed in baculovirus infected Sf9 insect cells co-expressing mouse p50cdc37 at 200 uM measured after trypsin digestion for 30 mins by coomassie blue staining-based SDS-PAGE method"}, "[7]": {"target": "T1, Serine/threonine-protein kinase B-raf", "assay": "Induction of N-terminal 6x-His-tagged BRAF (unknown origin) dimer formation expressed in baculovirus infected Sf9 insect cells co-expressing mouse p50cdc37 assessed as melting temperature at 125 uM by differential scanning calorimetric method"}, "[8]": {"target": "T1, Serine/threonine-protein kinase B-raf", "assay": "Induction of N-terminal 6x-His-tagged BRAF (unknown origin) dimer formation expressed in baculovirus infected Sf9 insect cells co-expressing mouse p50cdc37 assessed as melting temperature at 75 uM by differential scanning calorimetric method (reference value: 37.84 degC)"}, "[9]": {"target": "T1, Serine/threonine-protein kinase B-raf", "assay": "Induction of N-terminal 6x-His-tagged BRAF (unknown origin) dimer formation expressed in baculovirus infected Sf9 insect cells co-expressing mouse p50cdc37 assessed as melting temperature at 250 uM by differential scanning calorimetric method (reference value: 37.84 degC)"}}, "note": "Activity calls are given as the source filed them. The rule behind the calls is not given here."}
{"smiles": "N#Cc1c(Oc2ccc(F)c(NC(=O)Cc3cccc(C(F)(F)F)c3)c2)ccc2nc(NC(=O)COCCOCCOCC(=O)Nc3nc4ccc(Oc5ccc(F)c(NC(=O)Cc6cccc(C(F)(F)F)c6)c5)c(C#N)c4s3)sc12", "values": [{"measurement": "IC50", "setting": "[1]", "result": 73.9, "unit": "nM"}, {"measurement": "IC50", "setting": "[2]", "result": "87.2 to 132", "unit": "nM"}, {"measurement": "Activity", "setting": "[3]", "result": "inactive"}, {"measurement": "Activity", "setting": "[4]", "result": "inactive"}, {"measurement": "Activity", "setting": "[5]", "result": "inactive"}, {"measurement": "Activity", "setting": "[6]", "result": "inactive"}, {"measurement": "Tm", "setting": "[7]", "result": "38.7 to 59.6", "unit": "°C"}, {"measurement": "Tm", "setting": "[8]", "result": "38.4 to 58.6", "unit": "°C"}, {"measurement": "Tm", "setting": "[9]", "result": "40.1 to 62.6", "unit": "°C"}]}
{"smiles": "COCCOCC(=O)Nc1nc2ccc(Oc3ccc(F)c(NC(=O)Cc4cccc(C(F)(F)F)c4)c3)c(C#N)c2s1", "values": [{"measurement": "IC50", "setting": "[2]", "result": 5.75, "unit": "nM"}]}
{"smiles": "N#Cc1c(Oc2ccc(F)c(NC(=O)Cc3cccc(C(F)(F)F)c3)c2)ccc2nc(NC(=O)C3CC3)sc12", "values": [{"measurement": "IC50", "setting": "[1]", "result": 4.46, "unit": "nM"}, {"measurement": "IC50", "setting": "[2]", "result": "3.23 to 7.11", "unit": "nM"}, {"measurement": "Activity", "setting": "[3]", "result": "Active"}, {"measurement": "Activity", "setting": "[4]", "result": "Active"}, {"measurement": "Activity", "setting": "[6]", "result": "Active"}, {"measurement": "Tm", "setting": "[7]", "result": 68.7, "unit": "°C"}]}
{"smiles": "N#Cc1c(Oc2ccc(F)c(NC(=O)Cc3cccc(C(F)(F)F)c3)c2)ccc2nc(NC(=O)COCCOCCOCCOCC(=O)Nc3nc4ccc(Oc5ccc(F)c(NC(=O)Cc6cccc(C(F)(F)F)c6)c5)c(C#N)c4s3)sc12", "values": [{"measurement": "IC50", "setting": "[1]", "result": 168, "unit": "nM"}, {"measurement": "IC50", "setting": "[2]", "result": 616, "unit": "nM"}]}
{"smiles": "CCCS(=O)(=O)Nc1ccc(F)c(C(=O)c2c[nH]c3ncc(-c4ccc(Cl)cc4)cc23)c1F", "values": [{"measurement": "Activity", "setting": "[3]", "result": "inactive"}, {"measurement": "Activity", "setting": "[6]", "result": "inactive"}]}
{"smiles": "N#Cc1c(Oc2ccc(F)c(NC(=O)Cc3cccc(C(F)(F)F)c3)c2)ccc2nc(NC(=O)COCCOCCOCCOCCOCCOCCOCC(=O)Nc3nc4ccc(Oc5ccc(F)c(NC(=O)Cc6cccc(C(F)(F)F)c6)c5)c(C#N)c4s3)sc12", "values": [{"measurement": "IC50", "setting": "[1]", "result": 352, "unit": "nM"}, {"measurement": "IC50", "setting": "[2]", "result": 732, "unit": "nM"}]}
{"smiles": "N#Cc1c(Oc2ccc(F)c(NC(=O)Cc3cccc(C(F)(F)F)c3)c2)ccc2nc(NC(=O)COCC(=O)Nc3nc4ccc(Oc5ccc(F)c(NC(=O)Cc6cccc(C(F)(F)F)c6)c5)c(C#N)c4s3)sc12", "values": [{"measurement": "IC50", "setting": "[1]", "result": 421, "unit": "nM"}, {"measurement": "IC50", "setting": "[2]", "result": 537, "unit": "nM"}]}
{"smiles": "N#Cc1c(Oc2ccc(F)c(NC(=O)Cc3cccc(C(F)(F)F)c3)c2)ccc2nc(NC(=O)COCCOCCOCCOCCOCC(=O)Nc3nc4ccc(Oc5ccc(F)c(NC(=O)Cc6cccc(C(F)(F)F)c6)c5)c(C#N)c4s3)sc12", "values": [{"measurement": "IC50", "setting": "[1]", "result": 73.8, "unit": "nM"}, {"measurement": "IC50", "setting": "[2]", "result": "85.5 to 90.2", "unit": "nM"}, {"measurement": "Activity", "setting": "[5]", "result": "inactive"}]}
{"smiles": "N#Cc1c(Oc2ccc(F)c(NC(=O)Cc3cccc(C(F)(F)F)c3)c2)ccc2nc(NC(=O)COCCOCCOCC(=O)Nc3nccs3)sc12", "values": [{"measurement": "IC50", "setting": "[2]", "result": 20.3, "unit": "nM"}, {"measurement": "Activity", "setting": "[6]", "result": "Active"}, {"measurement": "Tm", "setting": "[7]", "result": 63.3, "unit": "°C"}]}
